ChEMBL document CHEMBL2069263, “Synthesis and characterization of quinoline-based thiosemicarbazones and correlation of cellular iron-binding efficacy to anti-tumor efficacy” (Bioorg Med Chem Lett, 2012)
Activity calls are given as the source filed them. The calls are words filed in the database; no cut-off is given here.

Tests used:
NHDF = assay: Antiproliferative activity against human NHDF cells after 72 hrs by MTT assay; format: cell-based
Method in brief: (§1)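 Cells (SK-N-MC neuroepithelioma, HCT116 colon cancer p53+/+ or p53−/−, normal human dermal fibroblasts) were exposed to compounds for 72 h and proliferation was measured by standard methods. IC50 is reported as mean ± SD of three experiments.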

SK-N-MC [1] = assay: Iron chelation activity in human SK-N-MC cells assessed as cellular 59Fe released at 25 uM incubated for 3 hrs post 59Fe-transferrin-labeling by gamma scintillation counting; format: functional
Method in brief: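 SK-N-MC cells were prelabeled with 59Fe-transferrin for 3 h at 37 °C and washed 4 times with ice-cold PBS. They were then reincubated for 3 h at 37 °C with or without chelator. Released 59Fe was counted by scintillation counting. Results are mean ± SD of three experiments.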

HCT-116 [2] = assay: Antiproliferative activity against p53-deficient human HCT116 cells after 72 hrs by MTT assay; format: functional, cell-based; conditions: HCT-116, 72 h; method in brief: as §1
HCT-116 [3] = assay: Antiproliferative activity against human HCT116 cells expressing p53 after 72 hrs by MTT assay; format: functional, cell-based; conditions: HCT-116, 72 h; method in brief: as §1
SK-N-MC [4] = assay: Antiproliferative activity against human SK-N-MC cells after 72 hrs by MTT assay; format: functional, cell-based; method in brief: as §1
SK-N-MC [5] = assay: Iron chelation activity in human SK-N-MC cells assessed as inhibition of 59Fe uptake from transferrin complex at 25 uM after 3 hrs by gamma scintillation counting relative to control; format: functional; set-up: scale not given: the % may be the effect or the level left
Method in brief: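 SK-N-MC cells were incubated with 59Fe-transferrin, with or without chelator, for 3 h at 37 °C and washed 4 times with ice-cold PBS. Internalized 59Fe was taken as the pronase-resistant fraction after pronase (1 mg/mL, 30 min, 4 °C) and counted by γ-scintillation. Uptake is expressed relative to control, mean ± SD of three experiments.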

HCT-116 [6] = assay: Antiproliferative activity against p53-deficient human HCT116 cells assessed as cell survival at 50 uM after 9 days by clonogenic assay relative to control; format: functional
HCT-116 [7] = assay: Antiproliferative activity against human HCT116 cells expressing p53 assessed as cell survival at 25 uM after 9 days by clonogenic assay relative to control; format: functional
HCT-116 [8] = assay: Antiproliferative activity against human HCT116 cells expressing p53 assessed as cell survival at 20 uM after 9 days by clonogenic assay relative to control; format: functional
HCT-116 [9] = assay: Antiproliferative activity against human HCT116 cells expressing p53 assessed as cell survival at 50 uM after 9 days by clonogenic assay relative to control; format: functional
HCT-116 [10] = assay: Antiproliferative activity against p53-deficient human HCT116 cells assessed as cell survival at 20 uM after 9 days by clonogenic assay relative to control; format: functional
HCT-116 [11] = assay: Antiproliferative activity against p53-deficient human HCT116 cells assessed as cell survival at 30 uM after 9 days by clonogenic assay relative to control; format: functional
HCT-116 [12] = assay: Antiproliferative activity against p53-deficient human HCT116 cells assessed as cell survival at 40 uM after 9 days by clonogenic assay relative to control; format: functional
HCT-116 [13] = assay: Antiproliferative activity against p53-deficient human HCT116 cells assessed as cell survival at 25 uM after 9 days by clonogenic assay relative to control; format: functional
HCT-116 [14] = assay: Antiproliferative activity against human HCT116 cells expressing p53 assessed as cell survival at 30 uM after 9 days by clonogenic assay relative to control; format: functional
HCT-116 [15] = assay: Antiproliferative activity against human HCT116 cells expressing p53 assessed as cell survival at 40 uM after 9 days by clonogenic assay relative to control; format: functional
[16] = Therapeutic index, ratio of IC50 for human NHDF cells to IC50 for human SK-N-MC cells; format: cell-based; conditions: NHDF cells and SK-N-MC cells, read-out: Ratio IC50
Method in brief: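 Ratio of NHDF IC50 to SK-N-MC IC50. Both IC50s come from anti-proliferative assays after a 72 h incubation with the chelator. Each IC50 is the mean ± SD of three experiments.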

HCT-116 [17] = assay: Antiproliferative activity against human HCT116 cells expressing p53 assessed as cell survival at 1 nM after 9 days by clonogenic assay relative to control; format: functional
HCT-116 [18] = assay: Antiproliferative activity against human HCT116 cells expressing p53 assessed as cell survival at 5 nM after 9 days by clonogenic assay relative to control; format: functional
HCT-116 [19] = assay: Antiproliferative activity against human HCT116 cells expressing p53 assessed as cell survival at 0.5 nM after 9 days by clonogenic assay relative to control; format: functional

Structure (SMILES)	IC50 (NHDF) [µM]	Activity (SK-N-MC [1])	IC50 (HCT-116 [2]) [µM]	IC50 (HCT-116 [3]) [µM]	IC50 (SK-N-MC [4]) [µM]	Activity (SK-N-MC [5]) [%]	other results
CNC(=S)N/N=C/c1ccc2cccc(O)c2n1	> 25	inactive	2.17	1.71	> 12.5	49	–
CNC(=S)N/N=C/c1c(O)ccc2cccnc12	> 25	33%	8.06	> 25	0.62	45	fold change (FC) (HCT-116 [6]): 0; fold change (FC) (HCT-116 [7]): 0.041; fold change (FC) (HCT-116 [8]): 0.05; fold change (FC) (HCT-116 [9]): 0; fold change (FC) (HCT-116 [10]): 0.06; fold change (FC) (HCT-116 [11]): 0.012; fold change (FC) (HCT-116 [12]): 0.004; fold change (FC) (HCT-116 [13]): 0.034; fold change (FC) (HCT-116 [14]): 0.039; fold change (FC) (HCT-116 [15]): 0.014
CCNC(=S)N/N=C/c1ccc2cccc(O)c2n1	> 25	inactive	3.15	2.62	> 12.5	49	–
CN(C)C(=S)N/N=C/c1ccc2ccccc2n1	11.7	–	0.37	4.86	0.81	49	selectivity ratio [16]: 14
CN(C)C(=S)NN=C(c1ccccn1)c1ccccn1	15.4	–	0.005	0.002	0.014	–	fold change (FC) (HCT-116 [17]): 0.8541; fold change (FC) (HCT-116 [18]): 0.1922; fold change (FC) (HCT-116 [19]): 1.0629
CNC(=S)N/N=C/c1ccc2ccccc2n1	–	–	> 25	> 25	> 12.5	49	–
CCNC(=S)N/N=C/c1c(O)ccc2cccnc12	> 25	33%	> 25	> 25	0.19	24	–
CC(=O)N(O)CCCCCNC(=O)CCC(=O)N(O)CCCCCNC(=O)CCC(=O)N(O)CCCCCN [DEFEROXAMINE]	–	–	–	–	12.5	–	–
O=C(N/N=C/c1c(O)ccc2ccccc12)c1ccncc1	–	–	–	–	1.3	–	–
CCNC(=S)N/N=C/c1ccc2ccccc2n1	–	–	19.6	23.2	> 12.5	49	–
CN(C)C(=S)N/N=C(/c1ccccc1)c1ccccn1	–	–	–	–	–	–	fold change (FC) (HCT-116 [17]): 0.1273; fold change (FC) (HCT-116 [19]): 0.6762
S=C(N/N=C/c1ccc2ccccc2n1)Nc1ccccc1	–	inactive	21.4	22.3	> 12.5	–	–
CN(C)C(=S)N/N=C/c1ccc2cccc(O)c2n1	15.8	33%	0.27	> 15	9.69	14	–
Oc1ccc2cccnc2c1/C=N/NC(=S)Nc1ccccc1	14.9	–	18.6	16.3	1.63	49	–
Oc1cccc2ccc(/C=N/NC(=S)Nc3ccccc3)nc12	–	inactive	20.9	25	> 12.5	49	–
CN(C)C(=S)N/N=C/c1c(O)ccc2cccnc12	14.9	33%	> 25	20.8	0.11	18	selectivity ratio [16]: 131
